According to ChEMBL document CHEMBL1143838, “Candida albicans and Candida dubliniensis respond differently to echinocandin antifungal agents in vitro” (2007):
≈ marks a conversion by molar mass, not a printed value.

What was measured:
Type in all cases: functional
Candida albicans [1] = assay: Antifungal activity against Candida albicans SCS140136P after 24 hrs by EUCAST test
Summary of the method: (§1)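 EUCAST broth microdilution with aqueous doubling dilutions of drug. Inoculum grown overnight at 30°C in NGY, then added to MOPS-buffered RPMI 1640 with 2% glucose at an initial 10^5 yeasts/ml. Incubated 35°C for 24 h. MICs taken from triplicate spectrophotometric dose-response data as 50% and 80% growth-reduction endpoints.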

Pichia kudriavzevii = assay: Antifungal activity against Candida krusei ATCC 6258 after 24 hrs by EUCAST test; conditions: ATCC 6258, 24 h
Summary of the method: (§2)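 Yeasts were grown overnight at 30°C in NGY, then inoculated at 10^5 yeasts/ml initial concentration into MOPS-buffered RPMI 1640 with 2% glucose containing aqueous doubling dilutions of drug. Plates were held at 35°C for 24 h. MICs came from triplicate spectrophotometric dose-response data at 50% and 80% growth-reduction endpoints. Trailing meant a >100-fold gap between these endpoints; paradoxical meant regrowth ≥5% above the curve minimum.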

Candida dubliniensis [2] = assay: Antifungal activity against Candida dubliniensis SCS17154969-2 after 24 hrs by EUCAST test; summary of the method: as §2
Candida dubliniensis [3] = assay: Antifungal activity against Candida dubliniensis ANSA 23a after 24 hrs by EUCAST test; summary of the method: as §2
Candida dubliniensis [4] = assay: Antifungal activity against Candida dubliniensis Leic952 after 24 hrs by CLSI M27-A test
Summary of the method: (§3)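 Broth microdilution with echinocandins as aqueous doubling dilutions. Yeasts were grown overnight at 30°C in NGY and seeded at 10^3 yeasts/ml initial concentration in MOPS-buffered RPMI 1640, then incubated at 35°C for 24 h. The MIC was read visually as the lowest concentration giving a marked decrease in visible growth; paradoxical or trailing growth was noted.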

Candida albicans [5] = assay: Antifungal activity against Candida albicans T26 after 24 hrs by EUCAST test; summary of the method: as §1
Candida albicans [6] = assay: Antifungal activity against Candida albicans JIMS132203 after 24 hrs by EUCAST test; summary of the method: as §1
Candida dubliniensis [7] = assay: Antifungal activity against Candida dubliniensis 90/033 after 24 hrs by EUCAST test; summary of the method: as §1
Candida albicans [8] = assay: Antifungal activity against Candida albicans B06-341 after 24 hrs by EUCAST test; summary of the method: as §1
Candida dubliniensis [9] = assay: Antifungal activity against Candida dubliniensis Leic952 after 24 hrs by EUCAST test; summary of the method: as §2
Candida albicans [10] = assay: Antifungal activity against Candida albicans HK04M102095 after 24 hrs by CLSI M27-A test
Summary of the method: (§4)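 CLSI M27-A broth microdilution with aqueous doubling dilutions of drug. Inoculum grown overnight at 30°C in NGY medium, then added to MOPS-buffered RPMI 1640 at an initial 10^3 yeasts/ml. Incubated 35°C for 24 h. MIC read visually as the lowest concentration giving a marked decrease in visible growth; paradoxical or trailing growth noted.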

Candida dubliniensis [11] = assay: Antifungal activity against Candida dubliniensis ST after 24 hrs by EUCAST test; summary of the method: as §2
Candida parapsilosis [12] = assay: Antifungal activity against Candida parapsilosis ATCC 22019 after 24 hrs by CLSI M27-A test; conditions: Lodderomyces parapsilosis, ATCC 22019, 24 h; summary of the method: as §3
Candida dubliniensis [13] = assay: Antifungal activity against Candida dubliniensis KR after 24 hrs by EUCAST test; summary of the method: as §2
Candida albicans [14] = assay: Antifungal activity against Candida albicans Y109 after 24 hrs by CLSI M27-A test; summary of the method: as §4
Candida albicans [15] = assay: Antifungal activity against Candida albicans NR2 after 24 hrs by EUCAST test; summary of the method: as §1
Candida albicans [16] = assay: Antifungal activity against Candida albicans T25 after 24 hrs by CLSI M27-A test; summary of the method: as §4
Candida albicans [17] = assay: Antifungal activity against Candida albicans SCS68858 after 24 hrs by CLSI M27-A test; summary of the method: as §4
Candida albicans [18] = assay: Antifungal activity against Candida albicans T25 after 24 hrs by EUCAST test; summary of the method: as §1
Candida dubliniensis [19] = assay: Antifungal activity against Candida dubliniensis 75/043 after 24 hrs by CLSI M27-A test; summary of the method: as §4
Candida albicans [20] = assay: Antifungal activity against Candida albicans AM2003/0083 after 24 hrs by CLSI M27-A test; summary of the method: as §4
Candida albicans [21] = assay: Antifungal activity against Candida albicans NR4 after 24 hrs by CLSI M27-A test; summary of the method: as §4
Candida albicans [22] = assay: Antifungal activity against Candida albicans HK04M102095 after 24 hrs by EUCAST test; summary of the method: as §1
Candida albicans [23] = assay: Antifungal activity against Candida albicans NR3 after 24 hrs by EUCAST test; summary of the method: as §1
Candida dubliniensis [24] = assay: Antifungal activity against Candida dubliniensis KR after 24 hrs by CLSI M27-A test; summary of the method: as §3
Candida dubliniensis [25] = assay: Antifungal activity against Candida dubliniensis ST after 24 hrs by CLSI M27-A test; summary of the method: as §3
Candida parapsilosis [26] = assay: Antifungal activity against Candida parapsilosis ATCC 22019 after 24 hrs by EUCAST test; conditions: Lodderomyces parapsilosis, ATCC 22019, 24 h; summary of the method: as §2
Candida dubliniensis [27] = assay: Antifungal activity against Candida dubliniensis 910Aa after 24 hrs by EUCAST test; summary of the method: as §1
Candida dubliniensis [28] = assay: Antifungal activity against Candida dubliniensis SCS59662 after 24 hrs by CLSI M27-A test; summary of the method: as §3
Candida dubliniensis [29] = assay: Antifungal activity against Candida dubliniensis SCS65875C after 24 hrs by EUCAST test; summary of the method: as §2
Candida dubliniensis [30] = assay: Antifungal activity against Candida dubliniensis IK after 24 hrs by CLSI M27-A test; summary of the method: as §3
Candida albicans [31] = assay: Antifungal activity against Candida albicans NR3 after 24 hrs by CLSI M27-A test; summary of the method: as §4
Candida dubliniensis [32] = assay: Antifungal activity against Candida dubliniensis SCS17154969-1 after 24 hrs by CLSI M27-A test; summary of the method: as §3
Candida dubliniensis [33] = assay: Antifungal activity against Candida dubliniensis SCSBB417709 after 24 hrs by CLSI M27-A test; summary of the method: as §3
Candida dubliniensis [34] = assay: Antifungal activity against Candida dubliniensis SCS59662 after 24 hrs by EUCAST test; summary of the method: as §2

`CC[C@H](C)C[C@H](C)CCCCCCCCC(=O)N[C@H]1C[C@@H](O)[C@@H](NCCN)NC(=O)[C@@H]2[C@@H](O)CCN2C(=O)[C@H]([C@H](O)CCN)NC(=O)[C@H]([C@H](O)[C@@H](O)c2ccc(O)cc2)NC(=O)[C@@H]2C[C@@H](O)CN2C(=O)[C@H]([C@@H](C)O)NC1=O` [CASPOFUNGIN] showed an MIC50 (Candida albicans [1]) of 0.25 µg/mL (≈ 0.229 µM), an MIC50 (Pichia kudriavzevii) of 2 µg/mL (≈ 1.83 µM) and an MIC50 (Candida dubliniensis [2]) of 0.5 µg/mL (≈ 0.457 µM). The MIC50 (Candida dubliniensis [3]) was 0.25 µg/mL (≈ 0.229 µM), the MIC50 (Candida dubliniensis [4]) was 0.5 µg/mL (≈ 0.457 µM) and the MIC50 (Candida albicans [5]) was 16 µg/mL (≈ 14.6 µM). The MIC50 (Candida albicans [6]) was 0.25 µg/mL (≈ 0.229 µM), the MIC50 (Candida dubliniensis [7]) was 16 µg/mL (≈ 14.6 µM) and the MIC50 (Candida albicans [8]) was 0.5 µg/mL (≈ 0.457 µM). For the same molecule, the MIC50 (Candida dubliniensis [9]) was 0.25 µg/mL (≈ 0.229 µM), the MIC50 (Candida albicans [10]) was 0.5 µg/mL (≈ 0.457 µM) and the MIC50 (Candida dubliniensis [11]) was 0.5 µg/mL (≈ 0.457 µM). For the same molecule, the MIC50 (Candida parapsilosis [12]) was 1 µg/mL (≈ 0.915 µM), the MIC50 (Candida dubliniensis [13]) was 0.25 µg/mL (≈ 0.229 µM) and the MIC50 (Candida albicans [14]) was 4 µg/mL (≈ 3.66 µM). The MIC50 (Candida albicans [15]) was 4 µg/mL (≈ 3.66 µM), the MIC50 (Candida albicans [16]) was 8 µg/mL (≈ 7.32 µM) and the MIC50 (Candida albicans [17]) was 0.5 µg/mL (≈ 0.457 µM). The MIC50 (Candida albicans [18]) was 8 µg/mL (≈ 7.32 µM), the MIC50 (Candida dubliniensis [19]) was 0.25 µg/mL (≈ 0.229 µM) and the MIC50 (Candida albicans [20]) was 0.5 µg/mL (≈ 0.457 µM). It also gave an MIC50 (Candida albicans [21]) of 2 µg/mL (≈ 1.83 µM), an MIC50 (Candida albicans [22]) of 0.25 µg/mL (≈ 0.229 µM) and an MIC50 (Candida albicans [23]) of 4 µg/mL (≈ 3.66 µM). It also gave an MIC50 (Candida dubliniensis [24]) of 0.5 µg/mL (≈ 0.457 µM), an MIC50 (Candida dubliniensis [25]) of 0.5 µg/mL (≈ 0.457 µM) and an MIC50 (Candida parapsilosis [26]) of 1 µg/mL (≈ 0.915 µM). The MIC50 (Candida dubliniensis [27]) was 0.25 µg/mL (≈ 0.229 µM), the MIC50 (Candida dubliniensis [28]) was 0.5 µg/mL (≈ 0.457 µM) and the MIC50 (Candida dubliniensis [29]) was 8 µg/mL (≈ 7.32 µM). It also gave an MIC50 (Candida dubliniensis [30]) of 0.5 µg/mL (≈ 0.457 µM), an MIC50 (Candida albicans [31]) of 8 µg/mL (≈ 7.32 µM) and an MIC50 (Candida dubliniensis [32]) of 0.5 µg/mL (≈ 0.457 µM). It also gave an MIC50 (Candida dubliniensis [33]) of 0.5 µg/mL (≈ 0.457 µM) and an MIC50 (Candida dubliniensis [34]) of 0.5 µg/mL (≈ 0.457 µM).
